Data: ChEMBL document CHEMBL1156664, “Frajunolides E-K, briarane diterpenes from Junceella fragilis” (J Nat Prod, 2008)
In brackets after ≈: the same amount, converted by molar mass.

How the values were obtained:
[1] = Antiinflammatory activity against FMLP/CB stimulated human neutrophils assessed as inhibition of superoxide anion generation relative to control; assay type: functional, cell-based; conditions: Neutrophil
How it was run: (§1)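 Human neutrophils were isolated by dextran sedimentation and Ficoll centrifugation. Cells were given 0.5 mg/mL ferricytochrome c and 1 mM Ca2+, equilibrated 2 min at 37 °C, then treated with compound for 5 min. CB (1 µg/mL) was added 3 min before 100 nM FMLP for 10 min. Superoxide was measured as SOD-inhibitable ferricytochrome c reduction. Mean ± SEM, n = 3.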

[2] = Antiinflammatory activity against FMLP/CB stimulated human neutrophils assessed as inhibition of elastase release relative to control; assay type: functional, cell-based; conditions: Neutrophil
How it was run: (§2)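 Neutrophils were supplemented with 100 µM MeO-Suc-Ala-Ala-Pro-Val-p-nitroanilide at 6 × 10^5/mL, equilibrated 2 min at 37 °C, then given compound for 5 min. They were activated with FMLP (100 nM)/CB (0.5 µg/mL), and A405 was followed continuously. The initial rate is expressed relative to the FMLP/CB-activated DMSO control. Mean ± SEM, n = 3.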

[3] = Cytotoxicity against human Doay cells by MTT assay; assay type: functional, cell-based
[4] = system: HeLa; assay: Cytotoxicity against human HeLa cells by MTT assay; assay type: functional, cell-based
[5] = system: HEp-2; assay: Cytotoxicity against human Hep2 cells by MTT assay; assay type: functional, cell-based
[6] = system: WiDr; assay: Cytotoxicity against human WiDr cells by MTT assay; assay type: functional, cell-based
[7] = Antiinflammatory activity against FMLP/CB stimulated human neutrophils assessed as inhibition of elastase release at 10 ug/mL relative to control; assay type: functional; conditions: Neutrophil; how it was run: as §2
[8] = Antiinflammatory activity against FMLP/CB stimulated human neutrophils assessed as inhibition of superoxide anion generation at 10 ug/mL relative to control; assay type: functional; conditions: Neutrophil; how it was run: as §1

IC50 [1] [µg/mL]	IC50 [2] [µg/mL]	Structure (SMILES)	IC50 [3] [µg/mL]	IC50 [4] [µg/mL]	IC50 [5] [µg/mL]	IC50 [6] [µg/mL]	inhibition at 10 µg/mL [7] [%]	inhibition at 10 µg/mL [8] [%]
17.5 (≈ 31.8 µM)	27.4 (≈ 49.8 µM)	C=C1C[C@H](OC(C)=O)[C@H](OC(C)=O)[C@]2(C)[C@@H](OC(C)=O)CC/C(C)=C\[C@@H]3OC(=O)[C@H](C)[C@@]3(O)[C@@H](OC(C)=O)[C@@H]12 (relative stereo) [FRAJUNOLIDE E]	> 20	> 20	> 20	> 20	–	–
–	–	C=C1C[C@H](OC(C)=O)[C@H](OC(C)=O)[C@]2(C)[C@@H](OC(C)=O)C[C@@]3(O)O[C@]4([C@@H](C)C(=O)O[C@H]4[C@@H](Cl)C3=C)[C@@H](OC(C)=O)[C@@H]12 (relative stereo) [FRAJUNOLIDE F]	> 20	> 20	> 20	> 20	10.4	7.4
–	–	C=C1/C=C\[C@H](OC(=O)COC(=O)CC(C)C)[C@@]2(C)[C@@H](OC(C)=O)CC[C@]3(CO3)[C@@H]2[C@H](OC(C)=O)[C@]2(O)[C@@H](C)C(=O)O[C@H]2[C@H]1Cl (relative stereo) [FRAJUNOLIDE G]	> 20	> 20	> 20	> 20	8.3	-7.5
–	–	C=C1C[C@H](OC(C)=O)[C@H](OC(C)=O)[C@]2(C)[C@@H](OC(C)=O)/C=C/C(=C)[C@H](Cl)[C@@H]3OC(=O)[C@H](C)[C@@]3(O)[C@@H](OC(C)=O)[C@@H]12 (relative stereo) [FRAJUNOLIDE H]	> 20	> 20	> 20	> 20	0.1	-1.9
–	–	C=C1/C=C/[C@H](OC(C)=O)[C@@]2(C)[C@@H](OC(C)=O)[C@@H](OC(C)=O)C[C@]3(CO3)[C@@H]2[C@H](OC(C)=O)[C@]2(O)[C@@H](C)C(=O)O[C@H]2[C@H]1Cl (relative stereo) [FRAJUNOLIDE I]	> 20	> 20	> 20	> 20	18.2	-10.3
–	–	C=C1[C@@H]2[C@H](OC(C)=O)[C@@]3(O)[C@H](/C=C(/C)CC[C@H](OC(C)=O)[C@@]2(C)[C@@H](OC(C)=O)C[C@H]1OC(=O)CC)OC(=O)[C@@H]3C (relative stereo) [FRAJUNOLIDE J]	> 20	> 20	> 20	> 20	19.9	20.1
–	–	C=C1CC[C@H](OC(C)=O)[C@]2(C)[C@@H](OC(=O)COC(=O)CC(C)C)/C=C\C(=C)[C@H](Cl)[C@@H]3OC(=O)[C@H](C)[C@@]3(O)[C@@H](OC(C)=O)[C@@H]12 (relative stereo) [FRAJUNOLIDE K]	> 20	> 20	> 20	> 20	8	2.4
–	–	CC[C@@]1(O)C(=O)OCc2c1cc1n(c2=O)Cc2cc3ccccc3nc2-1 [CAMPTOTHECIN]	0.08 (≈ 0.23 µM)	0.19 (≈ 0.545 µM)	0.02 (≈ 0.0574 µM)	0.07 (≈ 0.201 µM)	–	–
–	–	O=c1c(-c2ccc(O)cc2)coc2cc(O)cc(O)c12 [GENISTEIN]	–	–	–	–	51.6	65
